ERAP1 HTS inh = human ERAP1 aminopeptidase inhibitors, primary screen, biochemical, single point, plate reader | Endoplasmic reticulum aminopeptidase 1 (Homo sapiens), Q9NZ08 | recombinant ERAP1, Leu-AMC fluorescence, 60 min | inhibition, % at 10.7 µM | hit rate 0.15% among 340,000 | AID 652197, 2013;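 active = mean replicate inhibition of at least 30%, or all replicates individually reaching that 30% level; inactive = mean below 30% and not every replicate reaching it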;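 note: 0% = neutral control wells and 100% = L-leucinethiol positive control wells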
Target sequence (Q9NZ08 whole entry, looked up): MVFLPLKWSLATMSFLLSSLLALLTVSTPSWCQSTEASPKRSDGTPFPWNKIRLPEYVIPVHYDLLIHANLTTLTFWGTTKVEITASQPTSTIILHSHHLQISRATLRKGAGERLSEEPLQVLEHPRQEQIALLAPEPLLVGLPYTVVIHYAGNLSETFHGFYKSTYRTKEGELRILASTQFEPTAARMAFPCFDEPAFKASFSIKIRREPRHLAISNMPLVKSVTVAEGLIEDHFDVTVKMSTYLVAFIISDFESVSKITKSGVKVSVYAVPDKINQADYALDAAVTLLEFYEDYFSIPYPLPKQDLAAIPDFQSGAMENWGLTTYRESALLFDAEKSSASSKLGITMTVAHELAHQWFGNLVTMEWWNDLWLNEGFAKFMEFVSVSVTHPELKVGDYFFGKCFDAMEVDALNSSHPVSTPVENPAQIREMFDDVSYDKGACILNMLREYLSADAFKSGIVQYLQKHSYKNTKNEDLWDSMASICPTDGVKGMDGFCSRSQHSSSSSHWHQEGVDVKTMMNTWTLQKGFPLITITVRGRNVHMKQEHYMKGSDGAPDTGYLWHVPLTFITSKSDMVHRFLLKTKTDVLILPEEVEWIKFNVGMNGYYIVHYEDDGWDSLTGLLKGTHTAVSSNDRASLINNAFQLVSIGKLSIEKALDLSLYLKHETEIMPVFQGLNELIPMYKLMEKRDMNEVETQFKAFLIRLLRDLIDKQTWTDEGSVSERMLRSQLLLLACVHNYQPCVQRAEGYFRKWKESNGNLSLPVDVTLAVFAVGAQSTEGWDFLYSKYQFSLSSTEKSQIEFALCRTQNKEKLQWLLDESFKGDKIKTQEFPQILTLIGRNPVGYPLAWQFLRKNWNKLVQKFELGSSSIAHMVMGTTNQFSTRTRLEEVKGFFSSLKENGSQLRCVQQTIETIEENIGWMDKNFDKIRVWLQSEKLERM
S100A4 MyoIIA = inhibitors of S100A4-myosin IIA peptide binding, primary screen, biochemical, fluorescence polarization, TAMRA-MyoIIA peptide; inhibition, % at 10.7 µM; hit rate 0.14% among 360,000; Protein S100-A4 (Homo sapiens), P26447;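 active = mean inhibition of at least 70% across replicates, with every replicate also reaching that level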
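Compound dosing: one dose per compound; test system: human S100A4 monomer with TAMRA-labelled myosin IIA peptide; probe or stimulus: TAMRA-labelled myosin IIA heavy-chain peptide probe, 5 nM; medium: HEPES buffer with Ca2+, pH 7.2; schedule: 5 min incubation before reading; benchmarks: neutral control DMSO, positive control TFP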
Casp6 inh = human caspase-6 inhibitors, primary screen, biochemical, VEID-R110 fluorescence, single point, set 2. P55212. purified caspase-6, Z-VEID-R110 cleavage fluorescence. inhibition, % at 12.5 µM. hit rate 0.53% among 350,000;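 active = mean inhibition across replicates at least about 35%, with every replicate also reaching that limit, limit read from the data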;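 note: 0% = median of neutral control wells and 100% = no fluorescence left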
PGC1a acetyl inh = inhibitors of PGC1a acetylation signal, primary screen, cell-based, U2OS, AlphaScreen, inhibitor mode; AlphaScreen anti-acetyl-lysine; with virally co-expressed GCN5 acetyltransferase; inhibition, % at 15.6 µM; hit rate 0.17% among 350,000; AID 651687, 2012;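 active = every replicate shows inhibition of at least 40%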;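 note: 0% = neutral control wells and 100% = positive control wells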
rRNA inh HTS = reduced GFP signal of wild-type E. coli, primary screen, bacterial rRNA inhibitor project, GFP/RFP fluorescence, OD600, single point; E. coli WT GFP vs humanized-ribosome RFP mutants, 24 h; stronger effect = lower value; DMSO median 0, no signal -100; GFP signal change (wild-type ribosome), % (concentration not given with the values); hit rate 1.6% among 350,000; AID 720706, 2013;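 active = significant combined selectivity score with lowered wild-type GFP, culture density cut under 30%, mutant RFP and density less affected; inactive = any of these conditions unmet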
ARNT TACC3 PPI = disruptors of ARNT/TACC3 protein interaction, primary screen, biochemical, AlphaScreen, single concentration; inhibition, % at 9.99 µM; hit rate 0.66% among 390,000; AlphaScreen His-ARNT PAS-B/GST-TACC3 binding, luminescence; TACC3 fragment carries E629A point mutation; Transforming acidic coiled-coil-containing protein 3 (Homo sapiens), Q9Y6A5;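 active = mean inhibition of replicates at least 50% and at least half of replicates each reaching 50%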;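 note: 0% = complete ARNT plus TACC3 wells and 100% = ARNT alone without TACC3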
An asterisk follows results filed as active; nt = not tested or not shown. Most compounds without a hit are left out; they make up all but 2.4% or so of the library.

SMILES | ERAP1 HTS inh | S100A4 MyoIIA | Casp6 inh | PGC1a acetyl inh | rRNA inh HTS | ARNT TACC3 PPI
Cc1ccc(-c2nc(NC(=O)c3nn(C)cc3[N+](=O)[O-])sc2C)cc1C | -1 | -3 | 0 | 91* | -14 | -4
CCOC(=O)Nc1ccc(Oc2ccccc2)cc1 | nt | nt | nt | -10 | nt | -2
CO[C@H]1CN(C)C(=O)c2ccc(NC(=O)C3CC3)cc2OC[C@H](C)N(Cc2cccnc2)C[C@@H]1C | 1 | 7 | 0 | -7 | 0 | -3
COC(=O)c1ccc(C)c(NC(=O)CSc2sc3c(O)cc(=O)[nH]c3c2C#N)c1 | -2 | -6 | 54* | 4 | -5 | -5
CC1CC(C)CN(C(=O)COC(=O)c2ccc([N+](=O)[O-])o2)C1 (stereo unspecified) | -2 | 5 | 22 | 1 | -1 | -1
COC(=O)COc1ccc(S(=O)(=O)N2CCc3ccccc3C2)cc1C | -1 | -2 | -1 | -3 | -26* | 1
O=C(c1ccco1)c1coc2c1cc(O)c1ccccc12 | -2 | -5 | 47* | nt | nt | -10
C[C@H](CO)N1C[C@H](C)[C@H](CN(C)C(=O)Nc2ccc3c(c2)OCO3)OCCCC[C@H](C)Oc2ccc(NS(=O)(=O)c3ccccc3)cc2C1=O | -1 | 2 | 0 | -3 | -3 | 8
CCOc1cc(C(N)=O)cc(Cl)c1OCc1ccccc1 | -1 | -15 | -3 | -1 | -33 | -5
CN1CCCCN2[C@@H](CO)[C@@H](c3ccc(C#CC4(O)CCCC4)cc3)[C@@H]2C1 | 4 | 92* | 2 | 6 | 6 | -2
O=C(C[C@H]1CC[C@@H](NC(=O)Nc2ccc3c(c2)OCO3)[C@H](CO)O1)NCCCN1CCOCC1 | -1 | -12 | -5 | 8 | 0 | -3
C=CCOc1ccc(Br)cc1/C=C1\NC(=S)N(C(C)=O)C1=O | 8 | 1 | 4 | 9 | -32* | 1
COc1ccc(C(=O)N/N=C/c2ccc(N3CCOCC3)s2)cc1OC | 8 | 0 | 2 | 0 | -16* | 6
N#Cc1nc(COc2ccccc2F)oc1NCCCn1ccnc1 | nt | nt | nt | -3 | nt | 10
C[C@H](CO)N1C[C@H](C)[C@H](CN(C)Cc2ccc3c(c2)OCO3)OCCCC[C@H](C)Oc2ccc(NS(=O)(=O)c3ccc(Cl)cc3)cc2C1=O | -3 | -4 | -1 | -9 | -24 | 11
O=C(Nc1ccc2nc(-c3ccco3)[nH]c2c1)c1ccco1 | nt | nt | nt | -3 | nt | 24
Cc1csc(NC(=O)CSCC(=O)O)c1-c1nc2ccccc2s1 | 2 | 12 | -1 | -2 | -51* | 3
Cc1cc(N2C(=O)C(O)=C(C(=O)c3cccs3)C2c2ccccc2)no1 (stereo unspecified) | nt | nt | nt | -15 | nt | -14
CCOc1ccc(NC(=O)C2CCCN2C(=O)Oc2ccccc2)cc1 (stereo unspecified) | 57* | -3 | 1 | nt | 3 | nt
Cc1cccc(C(=O)N/N=C/c2ccccn2)c1 | nt | nt | nt | nt | nt | 54*
Cc1ccc(NC(=O)CN(C)Cc2ccc(Cl)cc2)cc1 | -6 | 2 | -2 | nt | -30* | -4
CCOC(=O)c1cc2c(=Cc3ccc(N(C)C)cc3)c3ccccc3n2[n+]1C | 0 | -109 | 97* | nt | -53 | nt
CCC(=O)NC(c1cccs1)c1ccc2cccnc2c1O (stereo unspecified) | 4 | -9 | -1 | 47* | -50 | 43
COc1ccc(C(=O)Oc2ccc(/C=N/O)cc2)cc1 | 2 | 0 | 3 | 0 | -26* | 4
Cc1cc(=O)oc2cc(OCC(=O)N/N=C/c3ccccc3O)ccc12 | -2 | 0 | -2 | 3 | -3 | -4
SMILES | ERAP1 HTS inh | S100A4 MyoIIA | Casp6 inh | PGC1a acetyl inh | rRNA inh HTS | ARNT TACC3 PPI
CO[C@H]1CN(C)C(=O)c2cc(NC(C)=O)ccc2OC[C@@H](C)N(CCC(F)(F)F)C[C@@H]1C | 0 | 4 | nt | -5 | -2 | 27
O=C1Nc2ccccc2N=C(c2ccccc2)C1N(Cc1ccc(F)cc1)C(=O)c1cccnc1 (stereo unspecified) | 16 | -1 | -1 | 41* | 4 | nt
O=C(O)CC1S/C(=N/N=C/C=C/c2ccccc2[N+](=O)[O-])NC1=O (stereo unspecified) | nt | nt | nt | 8 | nt | 34*
COCCCNCCOc1ccc(C(C)(C)c2ccccc2)cc1 | -2 | 4 | -6 | nt | -43 | -2
CCNC(=O)Nc1ccc2c(c1)C(=O)N(C)[C@H]1CC[C@H](CC(=O)NCC3CC3)O[C@H]1CO2 | nt | nt | nt | 2 | 1 | 1
N#Cc1c(N)[nH]c(C(=O)c2ccccc2)c1-c1ccc(Cl)cc1 | nt | -8 | -1 | nt | -44* | nt
O=C(NC1CCCC1)N1CC(=O)N2[C@H](CO)[C@H](c3ccc(-c4ccccc4)cc3)[C@@H]2C1 | nt | nt | nt | nt | -4 | nt

High-throughput results from PubChem BioAssay.
